In ChEMBL document CHEMBL1122936, “Facile synthesis of platelet-activating factor and racemic analogues containing unsaturation in the sn-1-alkyl chain” (1985):

What was measured:
Type in all cases: functional
Homo sapiens [1] = species on record: Homo sapiens; assay: Effective dose for lysozyme release in human PMN was measured
Summary of the method: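 Human PMN at 2.6×10^6 cells/mL in Hanks' buffer, 37 °C, 20 min. Cytochalasin B 5 μg/mL for 2–4 min, then racemic analogue challenge 5 min, on ice, spun 200g at 4 °C. Net lysozyme release = % of total minus unstimulated release. ED10 extrapolated for 10% net release from curves averaged over ≥5 dose-response experiments.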

Oryctolagus cuniculus = species on record: Oryctolagus cuniculus; assay: Effective dose for [14C]5-HT release in prelabeled rabbit platelets was measured; settings: read-out: ED50 (the source's name)
Summary of the method: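 Rabbit platelet-rich plasma labeled with [14C]serotonin 1.0 μCi/mL, 37 °C, 15 min. Washed twice, then 5×10^7 platelets/0.2 mL in citrate-free Tyrode's (pH 7.3) with 1 mM Ca2+, 37 °C, 20 min. Challenged 1 min, stopped with formalin on ice, supernatant label counted as % of total cellular label. ED50 extrapolated for 50% release from curves averaged over ≥5 dose-response experiments.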

Homo sapiens [2] = species on record: Homo sapiens; assay: Desensitizing action on human PMN degranulation response, in the presence of FMLP (17 nM) at the dose of 10 nM
Summary of the method: (§1)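 Human neutrophils (>96% PMN, <5 platelets/100 PMN, no erythrocytes) at 2.6×10^6 cells/mL in Hanks' buffer, 37 °C, 20 min. Preincubated 8 min with desensitizing agent in BSA, or BSA alone. Then cytochalasin B 5 μg/mL for 2–4 min, then challenge 5 min with 200 nM 1-O-hexadecyl PAF or 17 nM FMLP. Read-out is net β-glucuronidase release vs BSA-pretreated cells, 14 experiments, unpaired t-test.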

Homo sapiens [3] = species on record: Homo sapiens; assay: Desensitizing action on human PMN degranulation response, in the presence of PAF (200 nM) at the dose of 10 nM; summary of the method: as §1
Homo sapiens [4] = species on record: Homo sapiens; assay: Desensitizing action on human PMN degranulation response, in the presence of FMLP (17 nM) at the dose of 9 nM; summary of the method: as §1
Homo sapiens [5] = species on record: Homo sapiens; assay: Desensitizing action on human PMN degranulation response, in the presence of PAF (200 nM) at the dose of 9 nM; summary of the method: as §1
Homo sapiens [6] = species on record: Homo sapiens; assay: Desensitizing action on human PMN degranulation response, in the presence of PAF (200 nM) at the dose of 60 nM; summary of the method: as §1
Homo sapiens [7] = species on record: Homo sapiens; assay: Desensitizing action on human PMN degranulation response, in the presence of FMLP (17 nM) at the dose of 60 nM; summary of the method: as §1
Homo sapiens [8] = species on record: Homo sapiens; assay: Desensitizing action on human PMN degranulation response, in the presence of PAF (200 nM) at the dose of 8 nM
Summary of the method: (§2)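 Human neutrophils (>96% PMN, <5 platelets/100 PMN, no erythrocytes) in Hanks' buffer at 2.6×10^6 cells/mL, 37 °C, 20 min; preincubated 8 min with desensitizing agent (in BSA) or BSA alone, then cytochalasin B 5 μg/mL for 2–4 min, challenged 5 min (200 nM PAF or 17 nM FMLP). Supernatant assayed for net β-glucuronidase release, 14 experiments; unpaired t-test versus BSA.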

Homo sapiens [9] = species on record: Homo sapiens; assay: Desensitizing action on human PMN degranulation response, in the presence of FMLP (17 nM) at the dose of 8 nM; summary of the method: as §2
Homo sapiens [10] = species on record: Homo sapiens; assay: Desensitizing action on human PMN degranulation response, in the presence of PAF (200 nM) at the dose of 17 nM; summary of the method: as §1
Homo sapiens [11] = species on record: Homo sapiens; assay: Desensitizing action on human PMN degranulation response, in the presence of FMLP (17 nM) at the dose of 17 nM; summary of the method: as §1

EC50 (Oryctolagus cuniculus) [nM]	Structure (SMILES)	ED10 (Homo sapiens [1]) [nM]	Degranulating activity (Homo sapiens [2])	Degranulating activity (Homo sapiens [3])	also measured
0.4	CCCCCCCC/C=C\CCCCCCCCOCC(COP(=O)([O-])OCC[N+](C)(C)C)OC(C)=O (configuration not stated)	13	28.2	0.3	–
0.3	CCCCC/C=C\C/C=C\CCCCCCCCOCC(COP(=O)([O-])OCC[N+](C)(C)C)OC(C)=O (configuration not stated)	9	–	–	Degranulating activity (Homo sapiens [4]): 26.3; Degranulating activity (Homo sapiens [5]): 0.1
0.5	CCCCCC/C=C\CCCCCCCCOCC(COP(=O)([O-])OCC[N+](C)(C)C)OC(C)=O (configuration not stated)	10	29.5	1.4	–

Continued, compound first:

Structure (SMILES)	EC50 (Oryctolagus cuniculus) [nM]	ED10 (Homo sapiens [1]) [nM]	Degranulating activity (Homo sapiens [2])	Degranulating activity (Homo sapiens [3])	also measured
CCCCCCCCCCCCCCCCCCOCC(COP(=O)([O-])OCC[N+](C)(C)C)OC(C)=O (configuration not stated)	0.8	60	–	–	Degranulating activity (Homo sapiens [6]): -1.2; Degranulating activity (Homo sapiens [7]): 22
CCCCCCCCCCCCCCCCOCC(COP(=O)([O-])OCC[N+](C)(C)C)OC(C)=O (configuration not stated) [PLATELET ACTIVATING FACTOR]	0.2	8	–	–	Degranulating activity (Homo sapiens [8]): -0.2; Degranulating activity (Homo sapiens [9]): 23.6
CSCC[C@H](NC=O)C(=O)N[C@@H](CC(C)C)C(=O)N[C@@H](Cc1ccccc1)C(=O)O	–	–	–	–	Degranulating activity (Homo sapiens [10]): 11.9; Degranulating activity (Homo sapiens [11]): 6.2
